Experimental data reported in ChEMBL document CHEMBL4689842, “EUbOPEN Chemogenomics Library wave 1” (2021).
Values joined by “and” are separate entries in the source; they are usually repeats but may differ in a detail not shown here. Identical values can stand only once.

System: Fibroblast
Test: Multiplex assay against human fibroblast
Format: toxicity, cell-based
Method in brief: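 At seeding, live cells were stained with Hoechst33342, BioTracker Green Microtubule Cytoskeleton Dye, MitoTracker Red and Annexin V Alexa Fluor 680. After compound addition they were imaged on a CQ1 microscope at 37°C and 5% CO2, and CellPathfinder machine-learning gating sorted them into Hoechst high-intensity objects or normal cells, with normal cells further split into healthy, pyknosed or fragmented nuclei and pyknosed cells into mitotic or apoptotic. Tubulin, mitochondrial-mass and membrane-permeability phenotypes are given as per cents of cells with healthy nuclei.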

[1] = 12 h, 1 µM, compound concentration 1 uM, replicate 1
[2] = 12 h, 1 µM, compound concentration 1 uM, replicate 2
[3] = 12 h, 10 µM, compound concentration 10 uM, replicate 1
[4] = 12 h, 10 µM, compound concentration 10 uM, replicate 2
[5] = 24 h, 1 µM, compound concentration 1 uM, replicate 1
[6] = 24 h, 1 µM, compound concentration 1 uM, replicate 2
[7] = 24 h, 10 µM, compound concentration 10 uM, replicate 1
[8] = 24 h, 10 µM, compound concentration 10 uM, replicate 2
[9] = 48 h, 10 µM, compound concentration 10 uM, replicate 1
[10] = 48 h, 10 µM, compound concentration 10 uM, replicate 2

## CNC(=O)c1ccc(Nc2nc(OC3CCCC3)c3c(-c4ccc5nc(C)oc5c4)c[nH]c3n2)c(OC)c1
[1]
  Population Apoptotic (%): 69%
  Population Fragmented Nuclei (%): 29%
  Population Healthy Nuclei (%): 53%
  Population Hoechst High Intensity Objects (%): 10%
  Population Membrane Permeable-Phenotype (%): 46%
  Population Mitochondria Different-Phenotype (%): 5%
  Population Mitotic Cells (%): 30%
  Population Normal (%): 89%
  Population Pyknosed Nuclei (%): 17%
  Population Tubulin-Different-Phenotype (%): 80%
  Total Cell Count: 237
[2]
  Population Apoptotic (%): 33%
  Population Fragmented Nuclei (%): 60%
  Population Healthy Nuclei (%): 34%
  Population Hoechst High Intensity Objects (%): 33%
  Population Membrane Permeable-Phenotype (%): 45%
  Population Mitochondria Different-Phenotype (%): 9%
  Population Mitotic Cells (%): 66%
  Population Normal (%): 66%
  Population Pyknosed Nuclei (%): 4%
  Population Tubulin-Different-Phenotype (%): 86%
  Total Cell Count: 96
[3]
  Population Apoptotic (%): 77%
  Population Fragmented Nuclei (%): 33%
  Population Healthy Nuclei (%): 50%
  Population Hoechst High Intensity Objects (%): 14%
  Population Membrane Permeable-Phenotype (%): 14%
  Population Mitotic Cells (%): 22%
  Population Normal (%): 85%
  Population Pyknosed Nuclei (%): 16%
  Population Tubulin-Different-Phenotype (%): 26%
  Total Cell Count: 194
[4]
  Population Apoptotic (%): 33%
  Population Fragmented Nuclei (%): 60%
  Population Healthy Nuclei (%): 27%
  Population Hoechst High Intensity Objects (%): 40%
  Population Membrane Permeable-Phenotype (%): 30%
  Population Mitochondria Different-Phenotype (%): 7%
  Population Mitotic Cells (%): 66%
  Population Normal (%): 59%
  Population Pyknosed Nuclei (%): 12%
  Population Tubulin-Different-Phenotype (%): 23%
[5]
  Population Apoptotic (%): 67%
  Population Fragmented Nuclei (%): 36%
  Population Healthy Nuclei (%): 41%
  Population Hoechst High Intensity Objects (%): 10%
  Population Membrane Permeable-Phenotype (%): 26%
  Population Mitochondria Different-Phenotype (%): 11%
  Population Mitotic Cells (%): 32%
  Population Normal (%): 89%
  Population Pyknosed Nuclei (%): 22%
  Population Tubulin-Different-Phenotype (%): 79%
  Total Cell Count: 265
[6]
  Population Apoptotic (%): 100%
  Population Fragmented Nuclei (%): 62%
  Population Healthy Nuclei (%): 35%
  Population Hoechst High Intensity Objects (%): 35%
  Population Membrane Permeable-Phenotype (%): 19%
  Population Mitochondria Different-Phenotype (%): 19%
  Population Mitotic Cells (%): 0%
  Population Normal (%): 64%
  Population Pyknosed Nuclei (%): 1%
  Population Tubulin-Different-Phenotype (%): 90%
  Total Cell Count: 92
[7]
  Population Fragmented Nuclei (%): 28%
  Population Healthy Nuclei (%): 52%
  Population Hoechst High Intensity Objects (%): 23%
  Population Membrane Permeable-Phenotype (%): 5%
  Population Mitochondria Different-Phenotype (%): 3%
  Population Normal (%): 76%
  Population Pyknosed Nuclei (%): 19%
  Population Tubulin-Different-Phenotype (%): 19%
  Total Cell Count: 193
[8]
  Population Apoptotic (%): 71%
  Population Fragmented Nuclei (%): 60%
  Population Healthy Nuclei (%): 25%
  Population Hoechst High Intensity Objects (%): 40%
  Population Membrane Permeable-Phenotype (%): 7%
  Population Mitochondria Different-Phenotype (%): 7%
  Population Mitotic Cells (%): 28%
  Population Normal (%): 60%
  Population Pyknosed Nuclei (%): 13%
  Population Tubulin-Different-Phenotype (%): 23%
  Total Cell Count: 85

## CN1CCN(C(=O)C(C)(C)c2ccc(C(=O)Nc3cn4cc(-c5ccncc5)ccc4n3)cc2)CC1 [T3-CLK]
[3]
  Population Apoptotic (%): 65% and 61% and 86%
  Population Fragmented Nuclei (%): 35% and 22%
  Population Healthy Nuclei (%): 48% and 50% and 64%
  Population Hoechst High Intensity Objects (%): 12% and 17%
  Population Mitochondria Different-Phenotype (%): 6%
  Population Mitotic Cells (%): 35% and 38% and 13%
  Population Normal (%): 87% and 82%
  Population Pyknosed Nuclei (%): 15% and 14% and 13%
  Total Cell Count: 145 and 330 and 306
[4]
  Population Membrane Permeable-Phenotype (%): 31% and 20% and 21%
  Population Normal (%): 73% and 49% and 92%
  Population Pyknosed Nuclei (%): 6% and 9% and 11%
  Population Tubulin-Different-Phenotype (%): 44% and 60% and 94%
  Total Cell Count: 87 and 63 and 57
[7]
  Population Apoptotic (%): 69% and 55% and 80%
  Population Fragmented Nuclei (%): 37% and 35% and 18%
  Population Healthy Nuclei (%): 48% and 45% and 67%
  Population Hoechst High Intensity Objects (%): 18% and 11% and 13%
  Population Mitotic Cells (%): 30% and 44% and 20%
  Population Normal (%): 81% and 88% and 86%
  Population Pyknosed Nuclei (%): 13% and 19%
  Total Cell Count: 335 and 161 and 296
[8]
  Population Membrane Permeable-Phenotype (%): 33% and 17%
  Population Normal (%): 58% and 90% and 61%
  Population Pyknosed Nuclei (%): 9% and 11% and 6%
  Population Tubulin-Different-Phenotype (%): 33% and 88% and 50%
  Total Cell Count: 53 and 57 and 76
[9]
  Population Apoptotic (%): 52%
  Population Fragmented Nuclei (%): 52%
  Population Healthy Nuclei (%): 32%
  Population Hoechst High Intensity Objects (%): 17%
  Population Membrane Permeable-Phenotype (%): 32%
  Population Mitochondria Different-Phenotype (%): 20%
  Population Mitotic Cells (%): 47%
  Population Normal (%): 82%
  Population Pyknosed Nuclei (%): 15%
  Population Tubulin-Different-Phenotype (%): 76%
  Total Cell Count: 162
[10]
  Population Apoptotic (%): 63%
  Population Fragmented Nuclei (%): 38%
  Population Healthy Nuclei (%): 49%
  Population Hoechst High Intensity Objects (%): 6%
  Population Membrane Permeable-Phenotype (%): 47%
  Population Mitochondria Different-Phenotype (%): 15%
  Population Mitotic Cells (%): 36%
  Population Normal (%): 93%
  Population Pyknosed Nuclei (%): 12%
  Population Tubulin-Different-Phenotype (%): 65%
  Total Cell Count: 95
